Assay results: ChEMBL document CHEMBL1127290, “1-(2,5-Dimethoxy-4-(trifluoromethyl)phenyl)-2-aminopropane: a potent serotonin 5-HT2A/2C agonist” (J Med Chem, 1994)

Assays:
[1] = target: T1, 5-hydroxytryptamine receptor 2C (Mus musculus) (UniProt P34968); assay: Percent of maximum stimulation of phosphatidylinositol turnover at cloned 5-hydroxytryptamine 2C receptor in A9 cells; type: functional, cell-based
T1 sequence (whole entry): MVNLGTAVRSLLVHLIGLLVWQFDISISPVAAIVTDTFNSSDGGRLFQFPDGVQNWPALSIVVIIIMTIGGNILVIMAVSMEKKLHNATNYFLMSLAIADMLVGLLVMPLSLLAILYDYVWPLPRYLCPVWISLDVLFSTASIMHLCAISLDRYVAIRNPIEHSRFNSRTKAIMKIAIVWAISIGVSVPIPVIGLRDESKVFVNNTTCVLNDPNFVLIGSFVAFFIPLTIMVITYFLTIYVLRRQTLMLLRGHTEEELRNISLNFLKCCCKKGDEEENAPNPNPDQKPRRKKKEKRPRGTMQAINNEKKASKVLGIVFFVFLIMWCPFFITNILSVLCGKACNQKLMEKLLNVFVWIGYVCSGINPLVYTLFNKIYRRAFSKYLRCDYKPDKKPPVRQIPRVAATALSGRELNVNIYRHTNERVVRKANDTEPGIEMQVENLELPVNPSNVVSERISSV
How it was run: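 A9 cells expressing cloned 5-HT2C receptor, labelled 18 h with 1 μCi/mL [3H]inositol in inositol-free DMEM with dialysed serum. Compounds given 60 min with 10 mM LiCl in Krebs bicarbonate buffer, then [3H]inositol monophosphate accumulation measured. Expressed as % of the 5-HT (10^-5 M) maximum minus control. Vmax by nonlinear regression. Triplicates in three experiments, mean ± SE.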

[2] = target: 5-hydroxytryptamine receptor 2A (Mus musculus) (UniProt P35363); assay: Percent of maximum stimulation of phosphatidylinositol turnover at cloned 5-hydroxytryptamine 2A receptor in 3T3 cells; type: functional, cell-based; conditions: NIH3T3
Chain of 5-hydroxytryptamine receptor 2A (Mus musculus) (P35363 whole entry): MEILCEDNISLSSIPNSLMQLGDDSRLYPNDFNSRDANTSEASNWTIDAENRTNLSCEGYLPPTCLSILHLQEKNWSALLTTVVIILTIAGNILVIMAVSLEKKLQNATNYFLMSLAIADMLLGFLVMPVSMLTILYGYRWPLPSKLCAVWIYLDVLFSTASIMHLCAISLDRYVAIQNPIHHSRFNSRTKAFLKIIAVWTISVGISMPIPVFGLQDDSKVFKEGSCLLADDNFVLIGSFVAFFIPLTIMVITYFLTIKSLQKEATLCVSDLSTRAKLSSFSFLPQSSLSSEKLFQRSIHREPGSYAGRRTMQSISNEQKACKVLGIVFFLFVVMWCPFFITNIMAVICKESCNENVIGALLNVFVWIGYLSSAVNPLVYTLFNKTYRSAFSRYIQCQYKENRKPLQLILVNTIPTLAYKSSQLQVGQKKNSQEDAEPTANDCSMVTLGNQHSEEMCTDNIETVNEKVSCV

SMILES	K aff [1]	K aff [2]
COc1cc(CC(C)N)c(OC)cc1I (stereo unspecified)	43 nM	119 nM
COc1cc(C(F)(F)F)c(OC)cc1CC(C)N (stereo unspecified)	43 nM	86 nM
COc1cc(C(F)(F)F)c(OC)cc1CCN	32 nM	165 nM
